Converted amounts (≈) assume the structure as drawn. The source made the active and inactive calls. The calls are words filed in the database; no cut-off is given here.
Legend:
[1] = tested on: Plasmodium falciparum; test: Antimalarial activity against chloroquine-sensitive Plasmodium falciparum 3D7 erythrocytic stage after 48 hrs by Giemsa staining-based microscopic analysis; type: functional, organism-based; conditions: 3D7, 48 h
How it was run: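 Parasites kept in human O+ erythrocytes in RPMI 1640 with HEPES, NaHCO3, L-glutamine, gentamicin and Albumax II, under 3% O2/4% CO2/93% N2 at 37 °C. DMSO stocks (1 mg/ml) diluted into gentamicin-free RPMI. Graded concentrations for 48 h at 37 °C, medium changed at 24 h, in triplicate. Parasites counted per about 4000 erythrocytes on Giemsa thin smears. IC50 taken from semi-log plots.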

[2] = Cytotoxicity against human HuH7 cells assessed as reduction in cell viability after 72 hrs by MTT assay; type: cell-based, Huh-7
How it was run: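 Huh-7 monolayers grown in DMEM at 37 °C in 5% CO2. Cells seeded at about 20,000 per well and left 24 h, then given fresh medium containing 1, 10, 20, 30, 50 or 100 μg/mL compound for 72 h. Viability read by MTT, absorbance at 570 nm.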

[3] = molecular target: DNA gyrase (Escherichia coli) (UniProt P0AES6+P0AES4); test: Inhibition of Escherichia coli DNA gyrase assessed as inhibition of enzyme-mediated supercoiling of relaxed pHOT1 DNA substrate at IC50 after 1 hr by ethidium bromide staining based agarose gel electrophoresis; type: protein-complex assay

SMILES	IC50 [1]	CC50 at 72 h [2]	inhibition [3]
Cc1cc(=O)oc2cc(OCc3c[nH]nn3)ccc12	1.82 µg/mL (≈ 7.06 µM)	> 100 µg/mL	–
Cc1cc(=O)oc2cc(OCc3cn(-c4ccc(F)c(Cl)c4)nn3)ccc12	7.43 µg/mL (≈ 19.3 µM)	> 100 µg/mL	–
Cc1cc(F)ccc1-n1cc(COc2ccc3c(C)cc(=O)oc3c2)nn1	12.8 µg/mL (≈ 35 µM)	> 100 µg/mL	–
Cc1cc(=O)oc2cc(OCc3cn(-c4ccc(OC(F)(F)F)cc4)nn3)ccc12	5 µg/mL (≈ 12 µM)	> 100 µg/mL	–
Cc1cc(=O)oc2cc(OCc3cn(Cc4ccccc4)nn3)ccc12	6.4 µg/mL (≈ 18.4 µM)	> 100 µg/mL	–
Cc1cc(=O)oc2cc(OCc3cn(-c4ccc(Cl)cc4)nn3)ccc12	8.43 µg/mL (≈ 22.9 µM)	> 100 µg/mL	–
Cc1cc(=O)oc2cc(OCc3cn(CCO)nn3)ccc12	3.36 µg/mL (≈ 11.2 µM)	> 100 µg/mL	–
COc1cc(-n2cc(COc3ccc4c(C)cc(=O)oc4c3)nn2)cc(OC)c1OC	11.1 µg/mL (≈ 26.1 µM)	> 100 µg/mL	–
Cc1ccc(-n2cc(COc3ccc4c(C)cc(=O)oc4c3)nn2)c(Cl)c1	1.5 µg/mL (≈ 3.92 µM)	> 100 µg/mL	Active
Cc1cc(=O)oc2cc(OCc3cn(-c4ccccc4F)nn3)ccc12	2.48 µg/mL (≈ 7.06 µM)	> 100 µg/mL	–
Cc1cc(=O)oc2cc(OCc3cn(-c4ccnc5cc(Cl)ccc45)nn3)ccc12	10.6 µg/mL (≈ 25.3 µM)	> 100 µg/mL	–
Cc1cc(=O)oc2cc(OCc3cn(-c4cccc(F)c4)nn3)ccc12	9.46 µg/mL (≈ 26.9 µM)	> 100 µg/mL	–
Cc1cc(C)cc(-n2cc(COc3ccc4c(C)cc(=O)oc4c3)nn2)c1	0.893 µg/mL (≈ 2.47 µM)	> 100 µg/mL	Active
Cc1cc(=O)oc2cc(OCc3cn(-c4ccccc4Cl)nn3)ccc12	8.94 µg/mL (≈ 24.3 µM)	> 100 µg/mL	–
Cc1cc(=O)oc2cc(OCc3cn(-c4ccc(F)cc4)nn3)ccc12	6.43 µg/mL (≈ 18.3 µM)	> 100 µg/mL	–
Cc1cc(=O)oc2cc(OCc3cn(-c4ccc(F)cc4F)nn3)ccc12	15.4 µg/mL (≈ 41.7 µM)	> 100 µg/mL	–
CC(=O)Nc1ccc(-n2cc(COc3ccc4c(C)cc(=O)oc4c3)nn2)cc1	4.16 µg/mL (≈ 10.7 µM)	> 100 µg/mL	–
Cc1cc(=O)oc2cc(OCc3cn(Cc4ccc([N+](=O)[O-])cc4)nn3)ccc12	2.23 µg/mL (≈ 5.68 µM)	> 100 µg/mL	–
COC(=O)Cn1cc(COc2ccc3c(C)cc(=O)oc3c2)nn1	3.3 µg/mL (≈ 10 µM)	> 100 µg/mL	–
Cc1cc(=O)oc2cc(OCc3cn(-c4ccc(Oc5ccccc5)cc4)nn3)ccc12	4.56 µg/mL (≈ 10.7 µM)	> 100 µg/mL	–
COc1ccc(-n2cc(COc3ccc4c(C)cc(=O)oc4c3)nn2)c(OC)c1	0.763 µg/mL (≈ 1.94 µM)	> 100 µg/mL	Active
Cc1cc(=O)oc2cc(OCc3cn(-c4ccccc4[N+](=O)[O-])nn3)ccc12	6.86 µg/mL (≈ 18.1 µM)	> 100 µg/mL	–

From ChEMBL document CHEMBL4145496, “In vitro antiplasmodial efficacy of synthetic coumarin-triazole analogs” (Eur J Med Chem, 2018)
